Test results as given in ChEMBL document CHEMBL1255479, “Preclinical characterization of the antiviral activity of SCH 900518 (narlaprevir), a novel mechanism-based inhibitor of hepatitis C virus NS3 protease” (Antimicrob Agents Chemother, 2010).
The source made the active and inactive calls. No cut-off for these calls is given here.

What was measured:
Hepatitis C virus [1] = assay: Resistance index, ratio of EC50 for boceprevir-resistant Hepatitis C virus genotype 1b expressing NS3 protease R155K mutant to EC50 for wild type Hepatitis C virus genotype 1b after 3 days by RT-PCR method; format: functional, Hepacivirus hominis
Procedure, shortened: (§1)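 Replicons carrying mutant or wild-type NS3 protease treated 3 days; replicon RNA by real-time PCR against GAPDH. EC50 = concentration raising CT by 1 over projected baseline; EC90 = increase of 3.2. Index = mutant/wild-type fold increase, means of two or more experiments unless stated (some single experiment).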

Hepatitis C virus [2] = assay: Ratio of Ki for boceprevir-resistant Hepatitis C virus genotype 1b NS3 protease T54S and R155K double-mutant to Ki for Hepatitis C virus genotype 1b NS3 protease; set-up: species or system Hepatitis C virus subtype 1b
Procedure, shortened: (§2)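 Recombinant single-chain NS3-NS4A protease (wild type or mutant) in a continuous spectrophotometric assay with chromogenic substrate acetyl-DTEDVVP(norvaline)-O-4-phenylazophenol. Absorbance followed over 60 min at several inhibitor concentrations. Progress curves fit to a modified Morrison equation; K*i derived using substrate concentration and Km. Values are mutant/wild-type fold increase, means of two or more experiments unless noted.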

Hepatitis C virus [3] = assay: Ratio of Ki for boceprevir-resistant Hepatitis C virus genotype 1b NS3 protease V36M mutant to Ki for Hepatitis C virus genotype 1b NS3 protease; set-up: species or system Hepatitis C virus subtype 1b; procedure, shortened: as §2
Hepatitis C virus [4] = assay: Ratio of Ki for boceprevir-resistant Hepatitis C virus genotype 1b NS3 protease V36M and R155K double-mutant to Ki for Hepatitis C virus genotype 1b NS3 protease; set-up: species or system Hepatitis C virus subtype 1b; procedure, shortened: as §2
Hepatitis C virus [5] = assay: Ratio of Ki for boceprevir-resistant Hepatitis C virus genotype 1b NS3 protease T54A mutant to Ki for Hepatitis C virus genotype 1b NS3 protease; set-up: species or system Hepatitis C virus subtype 1b; procedure, shortened: as §2
Hepatitis C virus [6] = assay: Resistance index, ratio of EC90 for Hepatitis C virus genotype 1b expressing NS3 protease T54A and A156T mutant to EC90 for wild type Hepatitis C virus genotype 1b after 3 days by RT-PCR method; format: functional, Hepacivirus hominis; procedure, shortened: as §1
Hepatitis C virus [7] = assay: Resistance index, ratio of EC50 for boceprevir-resistant Hepatitis C virus genotype 1b expressing NS3 protease A156T mutant to EC50 for wild type Hepatitis C virus genotype 1b after 3 days by RT-PCR method; format: functional, Hepacivirus hominis; procedure, shortened: as §1
Hepatitis C virus [8] = assay: Ratio of Ki for boceprevir-resistant Hepatitis C virus genotype 1b NS3 protease R155K mutant to Ki for Hepatitis C virus genotype 1b NS3 protease; set-up: species or system Hepatitis C virus subtype 1b; procedure, shortened: as §2
Hepatitis C virus [9] = assay: Resistance index, ratio of EC90 for Hepatitis C virus genotype 1b expressing NS3 protease A156S mutant to EC90 for wild type Hepatitis C virus genotype 1b after 3 days by RT-PCR method; format: functional, Hepacivirus hominis; procedure, shortened: as §1
Hepatitis C virus [10] = assay: Ratio of Ki for boceprevir-resistant Hepatitis C virus genotype 1b NS3 protease F43C mutant to Ki for Hepatitis C virus genotype 1b NS3 protease; set-up: species or system Hepatitis C virus subtype 1b; procedure, shortened: as §2
Hepatitis C virus [11] = assay: Resistance index, ratio of EC50 for boceprevir-resistant Hepatitis C virus genotype 1b expressing NS3 protease D168V mutant to EC50 for wild type Hepatitis C virus genotype 1b after 3 days by RT-PCR method; format: functional, Hepacivirus hominis; procedure, shortened: as §1
Hepatitis C virus [12] = assay: Ratio of Ki for boceprevir-resistant Hepatitis C virus genotype 1b NS3 protease D168V mutant to Ki for Hepatitis C virus genotype 1b NS3 protease; set-up: species or system Hepatitis C virus subtype 1b; procedure, shortened: as §2
Hepatitis C virus [13] = assay: Resistance index, ratio of EC90 for Hepatitis C virus genotype 1b expressing NS3 protease A156T/V mutant to EC90 for wild type Hepatitis C virus genotype 1b after 3 days by RT-PCR method; format: functional, Hepacivirus hominis; procedure, shortened: as §1
Hepatitis C virus [14] = assay: Ratio of Ki for boceprevir-resistant Hepatitis C virus genotype 1b NS3 protease T54S mutant to Ki for Hepatitis C virus genotype 1b NS3 protease; set-up: species or system Hepatitis C virus subtype 1b; procedure, shortened: as §2
[15] = Cytotoxicity against human HuH7 cells by MTS assay; format: cell-based, Huh-7
[16] = Inhibition of Hepatitis C virus genotype 2a NS3 protease; set-up: species or system Hepatitis C virus subtype 2a
Procedure, shortened: (§3)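 Recombinant single-chain NS3-NS4A protease (genotypes 1a, 1b, 2a, 3a). Continuous spectrophotometric assay: enzyme added to an equal volume of buffer containing the chromogenic substrate acetyl-DTEDVVP(norvaline)-O-4-phenylazophenol. Absorbance was followed for 60 min at several inhibitor levels. Progress curves were fit to a modified Morrison equation. Overall K*i was derived from vs/vo versus [I], corrected using substrate concentration and Km.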

Hepatitis C virus [17] = assay: Resistance index, ratio of EC50 for boceprevir-resistant Hepatitis C virus genotype 1b expressing NS3 protease V36M and R155K mutant to EC50 for wild type Hepatitis C virus genotype 1b after 3 days by RT-PCR method; format: functional, Hepacivirus hominis; procedure, shortened: as §1
Hepatitis C virus [18] = assay: Ratio of Ki for boceprevir-resistant Hepatitis C virus genotype 1b NS3 protease V170A mutant to Ki for Hepatitis C virus genotype 1b NS3 protease; set-up: species or system Hepatitis C virus subtype 1b; procedure, shortened: as §2
Hepatitis C virus [19] = assay: Ratio of Ki for boceprevir-resistant Hepatitis C virus genotype 1b NS3 protease A156T mutant to Ki for Hepatitis C virus genotype 1b NS3 protease; set-up: species or system Hepatitis C virus subtype 1b; procedure, shortened: as §2
[20] = Inhibition of Hepatitis C virus genotype 3a NS3 protease; set-up: species or system Hepatitis C virus subtype 3a; procedure, shortened: as §3
Hepatitis C virus [21] = assay: Resistance index, ratio of EC50 for boceprevir-resistant Hepatitis C virus genotype 1b expressing NS3 protease T54A mutant to EC50 for wild type Hepatitis C virus genotype 1b after 3 days by RT-PCR method; format: functional, Hepacivirus hominis; procedure, shortened: as §1
Hepatitis C virus [22] = assay: Inhibition of Hepatitis C virus genotype 1b NS3 protease; set-up: species or system Hepatitis C virus subtype 1b; procedure, shortened: as §3
Hepatitis C virus [23] = assay: Antiviral activity against Hepatitis C virus genotype 1b assessed as log reduction in RNA level at 1.2 times EC90 after 14 days by RT-PCR method; format: functional, organism-based; details: Hepacivirus hominis
Procedure, shortened: (§4)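 Replicon cells kept on compound for up to 14 days, refreshed every 2–3 days and split at confluence. Replicon RNA by TaqMan: dCT = NS5B CT − GAPDH CT; ddCT = treated dCT − vehicle-control dCT; log RNA reduction = log(1/2^ddCT), with day 0 set to 0. Curve fit to one-phase exponential decay.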

Hepatitis C virus [24] = assay: Ratio of Ki for boceprevir-resistant Hepatitis C virus genotype 1b NS3 protease V36A mutant to Ki for Hepatitis C virus genotype 1b NS3 protease; set-up: species or system Hepatitis C virus subtype 1b; procedure, shortened: as §2
Hepatitis C virus [25] = assay: Resistance index, ratio of EC90 for Hepatitis C virus genotype 1b expressing NS3 protease T54A/S mutant to EC90 for wild type Hepatitis C virus genotype 1b after 3 days by RT-PCR method; format: functional, Hepacivirus hominis; procedure, shortened: as §1
Hepatitis C virus [26] = assay: Resistance index, ratio of EC50 for boceprevir-resistant Hepatitis C virus genotype 1b expressing NS3 protease V170A mutant to EC50 for wild type Hepatitis C virus genotype 1b after 3 days by RT-PCR method; format: functional, Hepacivirus hominis; procedure, shortened: as §1
Hepatitis C virus [27] = assay: Antiviral activity against Hepatitis C virus genotype 1b assessed as decrease in RNA level after 3 days by RT-PCR method; format: functional, Hepacivirus hominis; details: 72 h
Procedure, shortened: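 Genotype 1b replicon cells seeded on collagen I-coated plates; compound added 24 h post-seeding and incubated 3 days. Cells lysed; replicon RNA by real-time PCR (TaqMan) with GAPDH RNA as endogenous control. EC50 = concentration giving a CT increase of 1 over projected baseline CT; EC90 = increase of 3.2. Triplicate measurements.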

[28] = Inhibition of Hepatitis C virus genotype 1a NS3 protease; set-up: species or system Hepatitis C virus subtype 1a; procedure, shortened: as §3
Hepatitis C virus [29] = assay: Resistance index, ratio of EC50 for boceprevir-resistant Hepatitis C virus genotype 1b expressing NS3 protease A156S mutant to EC50 for wild type Hepatitis C virus genotype 1b after 3 days by RT-PCR method; format: functional, Hepacivirus hominis; procedure, shortened: as §1
Hepatitis C virus [30] = assay: Ratio of Ki for boceprevir-resistant Hepatitis C virus genotype 1b NS3 protease A156S mutant to Ki for Hepatitis C virus genotype 1b NS3 protease; set-up: species or system Hepatitis C virus subtype 1b; procedure, shortened: as §2
Hepatitis C virus [31] = assay: Resistance index, ratio of EC50 for boceprevir-resistant Hepatitis C virus genotype 1b expressing NS3 protease V36M mutant to EC50 for wild type Hepatitis C virus genotype 1b after 3 days by RT-PCR method; format: functional, Hepacivirus hominis; procedure, shortened: as §1
Hepatitis C virus [32] = assay: Antiviral activity against Hepatitis C virus genotype 1b assessed as log reduction in RNA level at 5 times EC90 after 14 days by RT-PCR method; format: functional, organism-based; details: Hepacivirus hominis; procedure, shortened: as §4

CCCC[C@H](NC(=O)[C@@H]1[C@@H]2[C@H](CN1C(=O)[C@@H](NC(=O)NC1(CS(=O)(=O)C(C)(C)C)CCCCC1)C(C)(C)C)C2(C)C)C(=O)C(=O)NC1CC1 [NARLAPREVIR]
Ratio EC50 (Hepatitis C virus [1]): 15
Ratio Ki (Hepatitis C virus [2]): 58
Ratio Ki (Hepatitis C virus [3]): 3
Ratio Ki (Hepatitis C virus [4]): 160
Ratio Ki (Hepatitis C virus [5]): 8
Ratio (Hepatitis C virus [6]): >600
Ratio EC50 (Hepatitis C virus [7]): > 1000
Ratio Ki (Hepatitis C virus [8]): 8
Ratio (Hepatitis C virus [9]): 30
Ratio Ki (Hepatitis C virus [10]): 8
Ratio EC50 (Hepatitis C virus [11]): 1
Ratio Ki (Hepatitis C virus [12]): 1
Ratio (Hepatitis C virus [13]): 500
Ratio Ki (Hepatitis C virus [14]): 3
CC50 [15]: > 25000 nM
Ki [16]: 3 nM
Ratio EC50 (Hepatitis C virus [17]): 130
Ratio Ki (Hepatitis C virus [18]): 6
Ratio Ki (Hepatitis C virus [19]): 3000
Ki [20]: 7 nM
Ratio EC50 (Hepatitis C virus [21]): 11
Ki (Hepatitis C virus [22]): 7 nM
Activity (Hepatitis C virus [23]): Active
Ratio Ki (Hepatitis C virus [24]): 5
Ratio (Hepatitis C virus [25]): 10
Ratio EC50 (Hepatitis C virus [26]): 10
EC90 (Hepatitis C virus [27]): 40 nM
Ki [28]: 0.7 nM
Ratio EC50 (Hepatitis C virus [29]): 70
Ratio Ki (Hepatitis C virus [30]): 100
Ratio EC50 (Hepatitis C virus [31]): 8
Activity (Hepatitis C virus [32]): Active
